Experimental data reported in paper PMC8819215 (Iranian Journal of Public Health, 2021).
Like-named read-outs stand apart in the source and are kept apart here.

Assays:
parasites = conditions: cited from earlier work
L. major promastigotes = test: Promastigote growth inhibition; format: cell-based, Leishmania major
Method in brief: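 Stationary-phase (5 d) L. major MRHO/IR/75/ER promastigotes (1×10^6) were grown at 26 °C in RPMI-1640 with 10% heat-inactivated FCS, pH 7.4. They received TBO (7.8–500 μg/ml) plus 630 nm LED irradiation. MTT at 570 nm was read at 2, 24 and 48 h, as % of untreated OD. IC50 came from dose-response curves, triplicates. SI = macrophage CC50/promastigote IC50.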

L. braziliensis [1] = conditions: 10 μg/ml TBO; cited from earlier work
[2] = tested on: J774A.1 macrophages cell line; test: Cytotoxicity; format: cell-based, mice
L. major = conditions: cited from earlier work
L. braziliensis [3] = conditions: in-vitro; cited from earlier work

Compound: CN(C)c1ccc2nc3ccc(=[N+](C)C)cc-3sc2c1 [MB, methylene blue]
- decrease of parasites viability (parasites; PDT): more than 70%
- decrease of parasites viability (parasites; in the dark, higher concentration of MB): up to 50%

Compound: Cc1cc2nc3ccc(N(C)C)cc3[s+]c2cc1N.[Cl-] [TBO, Toluidine Blue O]
- decrease in viability (L. major promastigotes; PDT, three highest concentrations, after 24 h): more than 70%
- toxicity to parasites (L. major promastigotes; dark group (no PDT), highest concentrations): intermediate toxicity
- parasite viability (L. braziliensis [1]): significantly reduced
- toxicity to macrophages compared to glucantime (positive control) [2]: less toxicity
- cytotoxicity to J774.A1 macrophages ([2]; dark group): no cytotoxic

Compound: Aluminum phthalocyanine
- phototoxicity (L. major; 10.0μM concentration and 10 J/cm^2 irradiation): phototoxic

Compound: aluminum phthalocyanine tetra sulfonate
- elimination of parasites by PDT (L. major; in-vitro): effectively eliminated
- elimination of parasites by PDT (L. braziliensis [3]): effectively eliminated
